Shown is part of a subset that was picked to be rich in hits.
NALP3 yeast inh – NALP3 inhibition in yeast | Yeast reconstituted NLRP3/ASC/caspase-1, beta-gal luminescence, 24 h | inhibition, % at 10 µM | hit rate 0.39% among 330,000 | AID 2825;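 active = inhibition of 50% or more; inactive = inhibition below 50%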;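 note: plate controls were induced DMSO wells for no effect and uninduced yeast grown without galactose for full effect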
NALP1 inh – NALP1 inhibition | S. cerevisiae NALP1/ASC/caspase-1 growth, X-gal OD620, 72 h | inhibition, % at 10 µM | hit rate 0.61% among 280,000 | AID 2071; in the data active = inhibition mostly above about 24%, no sharp cut-off; inactive = mostly below about 32%
T cruzi inh – T. cruzi replication inhibition. T. cruzi beta-gal in NIH3T3, luminescence, 90 h. inhibition, % (no concentration beside the values). hit rate 1.4% among 300,000;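 active = mean inhibition across valid replicates above about 55%, limit read from the data; inconclusive = mean below that limit but half or more replicates reach it; inactive = mean below it, under half of replicates reach it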;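 note: signal also drops with host cell toxicity which is not excluded here; 0% = plate median of DMSO wells and 100% = zero luminescence signal; higher percent means less beta-gal luminescence so fewer parasites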
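Incubation – ≥90 h infection period, 3 h prior cell attachment · System – NIH/3T3 fibroblasts plus reporter T. cruzi · Doses – compound pinned at 50 nL/well, DMSO · Read-out basis – percent inhibition of parasite-derived β-gal signal · Signal – luminescent β-galactosidase signal after 60 min lysis · Also added – 5000 T. cruzi trypomastigotes/well · Medium – Low-serum DMEM with 2% FBS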
Calb FLC – affects C. albicans growth with fluconazole; C. albicans CaCi-2 + fluconazole, Alamar Blue growth, 48 h; growth inhibition, % (no concentration beside the values); hit rate 0.57% among 300,000;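 active = growth inhibition above about 58% in most replicates, limit read from the data, passing the limit was not always enough; inconclusive = exactly half the replicates above a set limit; inactive = most replicates below a set limit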;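 note: all wells also contain fluconazole at 8 µg/ml as a sub-toxic cotreatment; 0% = median of DMSO wells and 100% = median of geldanamycin control wells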
L major viab – inhibitors of Leishmania major promastigote growth; Leishmania major promastigotes, resazurin fluorescence viability; inhibition, % at 10 µM; hit rate 9% among 200,000; AID 1063; in the data active = inhibition above about 50%;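 note: promastigotes grown with compound for 44 hours at 28 °C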
PolyA inhibitor – inhibitors of polyadenylation in S. cerevisiae; S. cerevisiae SKY197-pL101 polyadenylation reporter, beta-gal luminescence; efflux-impaired pdr1/pdr3 knockout yeast; score 100 = 6 SD above DMSO; activity score, % at 12 µM; AID 1875; hit rate 0.02% among 300,000;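 active = lowest replicate activity score at least 50, where 100 means six control SD above control mean; inconclusive = lowest score under 50 but half or more replicates reach 50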;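 note: yeast exposed to compound for 9 h at 30 °C; higher score means more reporter readthrough which indicates perturbed polyadenylation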
Starred values were filed as active, the others as inactive; u = inconclusive; x = no result given.

SMILES	NALP3 yeast inh	NALP1 inh	T cruzi inh	Calb FLC	L major viab	PolyA inhibitor
CCn1c(=O)c(C(=O)NNS(=O)(=O)c2ccc(C)cc2)c(O)c2ccccc21	13	-15	-12	-14	59*	13
CCC(C)Nc1nnnc2c1sc1nc3c(cc12)COC(C)(C)C3 (configuration not stated)	6	-3	12	50	50*	4
C=CCN1C(=O)c2ccccc2Sc2ccc(C(=O)NCC(OC)OC)cc21	9	0	-1	-1	x	-6
O=C(NCC1CCCN(Cc2ccc3nonc3c2)C1)c1ccc(F)cc1 (configuration not stated)	9	9	43	-25	90*	6
Cc1ccc(OCCC(=O)OCC(=O)NC(=O)NC2CCCCC2)cc1	14	x	-19	3	x	0
Cn1nc(CSc2ccccc2)c(C=O)c1Cl	27	5	-5	-35	-6	-2
COc1cc(/C=C2/C(=O)NN(c3cccc(F)c3)C2=O)ccc1OC(=O)c1ccco1	-31	0	9	-37	-1	-9
CC(C)(C)c1ccc(Cn2nnc3c(=O)[nH]c(C4CCCN(C(=O)c5cccs5)C4)nc32)cc1 (configuration not stated)	14	4	32	12	x	1
Cn1c(=O)c2c(SCc3cccnc3)nc(CC(C)(C)C)nc2n(C)c1=O	7	-21	29	-6	91*	8
CCOC(=O)N1CCC(N2Cc3cccc(C(=O)N4CCN(c5cccc(C)c5C)CC4)c3C2=O)CC1	13	14	46	17	62*	6
Cc1cccc(N(C(=O)C(F)(F)F)C(C(=O)NC2CCCCC2)c2cccs2)c1 (configuration not stated)	8	8	59*	-9	7	23
O=C(CCCN1C(=O)c2ccccc2C1=O)Nc1ccccc1	13	8	0	-4	x	13
Cc1c(CCO)sc[n+]1CC(=O)OCCC12CC3CC(CC(C3)C1)C2	12	6	21	-13	-7	-9
CCN(CC)c1ccc2c(Cl)c(Br)c(=O)oc2c1	6	-6	59*	5	69*	-55
Cc1c(C(=O)O)[nH]c2ccc([N+](=O)[O-])cc12	x	-1	x	x	-4	x
CC(C)(C)c1ccccc1OCCOCCNCc1ccccc1	27	38	23	4	96*	0
OCC1(Cc2ccccc2)CCN(Cc2cnn(-c3ccccc3F)c2)CC1	0	7	37	5	88*	-12
CC12CCC(=O)N1C(C(=O)NNC(=O)COc1ccccc1F)CS2 (configuration not stated)	-13	x	x	x	x	x
Cc1ccc(C(=O)Nc2cccc([N+](=O)[O-])c2)cc1S(=O)(=O)Nc1ccc(C(=O)O)cc1	15	-3	-18	12	-5	31
O=[N+]([O-])c1cccc(C=Nc2cc3c(cc2Br)OCCO3)c1	x	33	x	x	2	x
Cc1csc(SCC(=O)c2cc(C)n(Cc3cccs3)c2C)n1	6	-10	19	3	56*	-16
CCn1ncc(Br)c1C(=O)Nc1ccn(C23CC4CC(CC(C4)C2)C3)n1	16	17	14	1	20	15
O=C(Nc1ccc(CN2CCOCC2)cc1)c1ccc(-c2ccc(Br)cc2)o1	33	11	21	55	83*	-5
CC(C)(CNC(=S)NCCc1ccccc1)CNC(=S)NCCc1ccccc1	x	-10	65*	5	95*	6
COCCNC(=O)CSc1nnc(-c2ccc(C)cc2)c(-c2ccc(C)cc2)n1	1	6	46	40	90*	-6
SMILES	NALP3 yeast inh	NALP1 inh	T cruzi inh	Calb FLC	L major viab	PolyA inhibitor
CCONc1ncnc2nonc12	4	26	-7	u	-5	16
CN(C(=O)n1cnc2ccccc21)c1ccccc1	-8	23	-5	1	-5	-3
CCCCCCCCCC(=O)NNC(=O)c1c(O)c2ccccc2n(CC)c1=O	10	11	-7	113*	-11	-6
OC(COC(c1ccccc1)c1ccccc1)CN1CCN(c2ccccn2)CC1 (configuration not stated)	25	3	8	-22	4	16
Cn1c(C(=O)NCCN2CCCCCC2)cc2c(=O)n(C)c3ccccc3c21	-3	13	11	10	70*	11
COc1ccc(N2CCN(C(=O)c3ccc(CS(=O)(=O)c4ccc(OC)cc4)o3)CC2)cc1	-2	-16	-18	-2	81*	-4
COc1cccc(CC2(CO)CCN(Cc3cnc(N4CCOCC4)s3)CC2)c1	9	6	37	-11	-2	1
O=C(Nc1nc(-c2ccncc2)cs1)C1c2ccccc2Oc2ccccc21	2	37	26	8	90*	-28
COc1ccc(C(=O)c2c(NC(C)=O)sc3c2CCN(C(=O)OC(C)(C)C)C3)cc1	12	44*	43	6	x	-26
COc1ccc(OC)c(CN2CCCCCC2)c1	7	-9	-4	-7	x	-15
COc1ccc(CCNC(=O)CSc2nnc(-c3ccco3)c(-c3ccco3)n2)cc1OC	7	5	6	15	x	14
COCCN1C(=O)C(O)=C(C(=O)c2ccco2)C1c1cccc(Oc2ccccc2)c1 (configuration not stated)	6	1	-1	99*	-11	24
CC1CCc2c(sc(NC(=O)CSc3ncnc4c3cnn4-c3ccccc3Cl)c2C#N)C1 (configuration not stated)	-6	10	-21	1	8	-1
O=C(COC(=O)c1ccc2c(c1)C(=O)N(Cc1ccco1)C2=O)NCC(F)(F)F	12	5	-3	-1	x	-6
NS(=O)(=O)c1ccc(NC(=S)Nc2ccc(C(=O)N3CCCCC3)cc2)cc1	-3	-4	0	-6	-3	-13
Cc1cc(C(=O)Nc2ccccc2)oc1C	10	5	-36	24	56*	-9
CCN(CC)C(=O)C1CCCN(c2ccc([N+](=O)[O-])cc2/C=N/NC(=O)c2ccccc2)C1 (configuration not stated)	-4	27	-6	-2	12	3
Cc1cc(S(=O)(=O)NCc2ccccc2)ccc1OCC(=O)Nc1cccc([N+](=O)[O-])c1	-4	11	-12	-3	99*	9
CCOC(=O)C1CCN(CC(O)COCc2cccs2)CC1 (configuration not stated)	4	7	12	5	79*	17
